Published values from different studies.
Protocols differ between the studies behind these lines.

Structure (SMILES) | method | matrix | time | pH | temperature | solubility
O=C(c1ccccn1)N(Cc1cccs1)C1(C(=O)NC2CCCCC2)CCCCC1 |  | aqueous buffer |  | pH 6.2 |  | 6.6 µg/mL
COc1c(Cl)cccc1Nc1nc(NCc2ccccc2)c2ccccc2n1 |  | aqueous buffer |  | pH 7.4 |  | 0.06 µg/mL
NC(=O)c1ccc(N(Cc2ccc(C3CCCCC3)cn2)C(=O)[C@H]2CCN2S(=O)(=O)c2c(F)c(F)c(F)c(F)c2F)cc1O |  | simulated intestinal fluid |  |  |  | 117 µg/mL
CCc1cc(O)ccc1-c1ccc2c(-c3nc4c([nH]3)CN(C(C)C)[C@H](C(=O)N3CC(N(C)C)C3)C4)n[nH]c2c1 |  | aqueous buffer |  |  |  | 13 µM
O=C(Nc1cc(F)ccc1C(=O)O)c1ccc(-c2ccccc2)cc1 | shake flask | aqueous buffer | 24 h | pH 6.5 | 25 °C | 5 µM
CCn1c(-c2nc3cc(C(=O)N4CCC[C@@H](N)C4)cc(OC)c3n2C)cc2cccnc21 |  | aqueous buffer |  |  |  | 396 µM
O=C(O)c1ccccc1O |  | PBS |  | pH 7.4 |  | 7700 µg/mL
COc1cccc2c(NCc3ccccc3)nc(NCc3ccccc3)nc12 |  | aqueous buffer |  | pH 6.2 |  | 1 µg/mL
CCOc1ccc2cc(-c3nn(C4CCCC4)c(N)c3C(N)=O)cnc2c1 |  | PBS |  | pH 6.5 | 25 °C | 98.7 µM
Fc1ccc(-c2nc3c(N4CCCN(CC5CC5)CC4)nccc3[nH]2)cc1F | shake flask | aqueous buffer |  | pH 6.5 |  | > 200 µM
COc1c(N2CCNC(C)C2)c(F)cc2c(=O)c(C(=O)NCCCN(C)C)cn(C3CC3)c12 (racemic) |  | water |  |  |  | 72000 µM
Brc1cccc(Nc2nc(NCc3ccccc3)c3ccccc3n2)c1 |  | aqueous buffer |  | pH 5 |  | 0.03 µg/mL
COc1ccc(C2CC(=O)c3c(O)cc(O)cc3O2)cc1O (stereo not shown) | shake flask | water | 24 h |  | 25 °C | 15.7 µg/mL
Cc1cc(Nc2ccc(C(F)(F)F)cc2)n2nc(CCO)nc2n1 | nephelometry | aqueous buffer |  | pH 6.5 |  | 19 to 37 µM
O=C(O)Cc1ccccc1Nc1c(Cl)cccc1Cl |  | PBS |  | pH 7.4 |  | 199 µM
COc1cc(Cl)c(C(=O)N[C@@H](CN[C@H]2CC[C@@H](N)CC2)Cc2ccc(C#N)cc2)cc1-c1ccc(CN[C@H](C)c2ccc(C)cc2)o1 |  | aqueous buffer |  | pH 6.5 |  | > 3070 µg/mL
CNc1nc2ccccc2n2c(-c3cccc(OC)c3)cnc12 | HPLC | ethanol |  |  |  | 500 µg/mL
Cc1ccc(Nc2nc(NCc3ccccc3)c3ccccc3n2)cc1F |  | aqueous buffer |  | pH 5 |  | 0.13 µg/mL
CCn1cc(CNC(=O)C2=C(C)NC(Nc3nc4ccc(F)c(N)c4o3)=NC2c2ccc(C)cc2Cl)cn1 (stereo not shown) |  | aqueous buffer | 6 h | pH 7.4 |  | < 1 µg/mL
CC(C)(C)n1nc(-c2cnc3cc(F)ccc3c2)c(C(N)=O)c1N |  | PBS |  | pH 6.5 | 25 °C | > 100 µM
Cc1cc(Nc2ccc(S(F)(F)(F)(F)F)cc2)n2nc(C3CC3)nc2n1 | nephelometry | aqueous buffer |  | pH 6.5 |  | 16 to 32 µM
CCOC(=O)c1ccc(O)cc1 |  | PBS |  | pH 7.4 |  | 1210 µg/mL
COC(=O)Nc1nc2cc(C(=O)c3ccc(F)cc3)ccc2[nH]1 |  | water | 24 h |  |  | < 1 µg/mL
COc1cccc2c(-c3ccccc3)cc(-c3ccc(-c4ccc(C(=O)O)cc4)[nH]3)nc12 |  | PBS |  | pH 7.4 |  | 0.26 µM
Cc1n(Cc2ccc3ccccc3n2)c2ccccc2[n+]1Cc1ccc2ccccc2n1.[Cl-] |  | water |  |  |  | > 500 µg/mL
Clc1ccc2c(nc(N3CCNCC3)n2Cc2ccccc2)c1Br | shake flask | aqueous buffer | 20 h | pH 6.5 | 25 °C | 50 µM
COc1cccc(OC)c1-c1nc(C(=O)N[C@@H](CC(C)C)C(=O)O)cn1-c1cccc2ccccc12 |  | aqueous buffer |  | pH 6.2 |  | > 145 µg/mL
CC(C)C[C@H](NC(=O)[C@H](CCc1ccccc1)NC(=O)CN1CCOCC1)C(=O)N[C@@H](Cc1ccccc1)C(=O)N[C@@H](CC(C)C)C(=O)[C@@]1(C)CO1 |  | PBS | 24 h | pH 7.4 |  | 1.12 µg/mL

Structure (SMILES) | method | matrix | time | pH | temperature | solubility
CN1CCN(C2=Nc3cc(Cl)ccc3Nc3ccccc32)CC1 |  | FaSSIF | 24 h | pH 7.4 | 37 °C | 350 µg/mL
COCc1nn(Cc2ccc(Cn3ccccc3=O)cc2)cc1C(=O)NCc1c(F)ccc(OC)c1F |  | FaSSIF | 4 h | pH 6.5 |  | 9 µg/mL
NC1CCN(c2nccc3[nH]c(-c4ccc(F)c(F)c4)nc23)CC1 | shake flask | aqueous buffer |  | pH 6.5 |  | > 200 µM
CCCCCCCCN1CCCC1=O |  | PBS | 48 h | pH 7.4 | 25 °C | 4800 µM
O=C(/C=C/c1ccc(CN(CCO)CCc2c[nH]c3ccccc23)cc1)NO | HPLC | water | 48 h | pH 6 | 25 °C | 8 µg/mL
Brc1ccc2c(c1)nc(N1CCNCC1)n2Cc1ccccc1 | shake flask | aqueous buffer | 20 h | pH 6.5 | 25 °C | 105 µM
CCOc1ccc2cc(-c3nn(C(C)(C)C)c(N)c3C(N)=O)ccc2n1 |  | PBS |  | pH 6.5 | 25 °C | 83.5 µM
Cl.Clc1ccc2c(nc(N3CCNCC3)n2Cc2ccccc2)c1-c1ccccc1 | shake flask | aqueous buffer | 20 h | pH 6.5 | 25 °C | 195 µM
N=C(N)NCc1ccc(NC(=O)c2ccc(C(=O)Nc3ccc(C4=CCN(C(=N)N)CC4)cc3)cc2)cc1 | shake flask | aqueous buffer |  | pH 7.4 |  | 171 µg/mL
CC(C)(C)n1nc(-c2ccc3nc(OC4CC4)ccc3c2)c(C(N)=O)c1N |  | PBS |  | pH 6.5 | 25 °C | 96.3 µM
CS(=O)(=O)N1CCN(Cc2cc3nc(-c4cccc5[nH]ncc45)nc(N4CCOCC4)c3s2)CC1 |  | FeSSIF |  |  |  | 6 µg/mL
COc1ccc(Nc2nc(NCc3ccccc3)c3ccccc3n2)cc1F |  | aqueous buffer |  | pH 5 |  | 3.4 µg/mL
CCOc1nc2nc(C)cc(Nc3ccc(S(F)(F)(F)(F)F)cc3)n2n1 | nephelometry | aqueous buffer |  | pH 6.5 |  | 4 to 8 µM
CN1CCN(C[C@H]2CCCN(c3nccc4[nH]c(-c5cc(F)cc(F)c5)nc34)C2)CC1 | shake flask | aqueous buffer |  | pH 6.5 |  | > 200 µM
Cc1c(F)cccc1Nc1nc(NCc2ccccc2)c2ccccc2n1 |  | aqueous buffer |  | pH 6.2 |  | 0.05 µg/mL
Cl.Clc1ccc2c(nc(N3CCNCC3)n2Cc2ccccc2)c1-c1ccncc1 | shake flask | aqueous buffer | 20 h | pH 6.5 | 25 °C | 200 µM
OCCOc1ccccc1 |  | PBS | 48 h | pH 7.4 | 25 °C | 180000 µM
Cc1ccc(F)cc1Nc1nc(NCc2ccccc2)c2ccccc2n1 |  | aqueous buffer |  | pH 5 |  | 5.6 µg/mL
Cc1c(F)cccc1NC(=O)Nc1ccc(Cl)c(S(=O)(=O)[C@H]2CCCNC2)c1O |  | aqueous buffer | 4 h | pH 5 |  | 6 µg/mL
c1ccc(CNc2nc(N3CCNc4ccccc43)nc3ccccc23)cc1 |  | aqueous buffer |  | pH 6.2 |  | 18 µg/mL
COc1cccc(OC)c1-c1nc(C(=O)N[C@@H](CC(C)C)C(=O)O)cn1-c1ccnc2cc(Cl)ccc12 |  | aqueous buffer |  | pH 6.2 |  | > 52 µg/mL
CN1C(C(=O)Nc2ccccn2)=C(O)c2ccccc2S1(=O)=O | shake flask | aqueous buffer | 48 h | pH 6.5 |  | 7 to 9 µg/mL
CCc1nc2nc(C)cc(Nc3cccc(Cl)c3)n2n1 | nephelometry | aqueous buffer |  | pH 6.5 |  | 170 to 350 µM
CC(C)(C)n1nc(-c2ccc3nc(OC4CCC4)ccc3c2)c(C(N)=O)c1N |  | PBS |  | pH 6.5 | 25 °C | 80.6 µM
Cc1ccc(-n2sc(=O)n(Cc3ccc(F)cc3)c2=O)cc1 |  | aqueous buffer |  |  |  | ~200 µM
CN1CCN([C@H]2CC[C@H](Nc3nccc4[nH]c(-c5cc(F)cc(F)c5)nc34)CC2)CC1 | shake flask | aqueous buffer |  | pH 6.5 |  | > 200 µM
CCc1nc2nc(C)cc(Nc3ccc(S(F)(F)(F)(F)F)cc3)n2n1 | nephelometry | aqueous buffer |  | pH 6.5 |  | 34 to 66 µM
